Measured values from ChEMBL document CHEMBL5252608, “Eremoxylarins D-J, Antibacterial Eremophilane Sesquiterpenes Discovered from an Endolichenic Strain of Xylaria hypoxylon” (J Nat Prod, 2023).
Activity calls are given as the source filed them. No cut-off for these calls is given here.

Tests used:
[1] = system: Human coronavirus 229E; assay: Antiviral activity against HCoV-229E harboring luciferase reporter gene infected in human Huh-7 cells expressing TMPRSS2 assessed as reduction in viral replication pre-incubated for 1 hrs followed by replacement with fresh media for 6 hrs by renilla luciferase based luminometer analysis; format: functional, organism-based; settings: time 7.0 hrs
Outline: (§1)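 Huh-7 or Huh-7/TMPRSS2 cells in DMEM GlutaMAX-I with 10% FBS. Inoculated with luciferase-reporter HCoV-229E at MOI 0.5 for 1 h at 37 °C with compound at increasing concentrations (highest 50 μM). Virus then replaced by compound-containing medium for 6 h. Lysed for Renilla luciferase luminescence, normalised to DMSO control. Triplicate measures, 3 independent experiments, mean ± SEM.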

[2] = system: Human coronavirus 229E; assay: Antiviral activity against HCoV-229E harboring luciferase reporter gene infected in human Huh-7 cells assessed as reduction in viral replication pre-incubated for 1 hrs followed by replacement with fresh media for 6 hrs by renilla luciferase based luminometer analysis; format: functional, organism-based; outline: as §1
[3] = Selectivity index, ratio of CC50 for human Huh-7 cells to IC50 for antiviral activity against HCoV-229E harboring luciferase reporter gene infected in human Huh-7 cells; format: toxicity, cell-based; settings: read-out: Ratio CC50/IC50
Outline: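 Huh-7 cells (6×10^4/well) seeded and held 16 h at 37 °C, 5% CO₂, then treated 24 h with increasing compound concentrations. MTS viability read as formazan absorbance at 490 nm; CC50 derived, 3 experiments. Ratio taken against IC50 from the luciferase-reporter HCoV-229E infection assay in Huh-7 cells (MOI 0.5, 1 h plus 6 h).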

[4] = system: Human coronavirus 229E; assay: Antiviral activity against HCoV-229E harboring luciferase reporter gene infected in human Huh-7 cells expressing TMPRSS2 assessed as reduction in viral replication upto 50 uM pre-incubated for 1 hrs followed by replacement with fresh media for 6 hrs by renilla luciferase based luminometer analysis; format: functional, organism-based; settings: time 7.0 hrs; outline: as §1
[5] = system: Human coronavirus 229E; assay: Antiviral activity against HCoV-229E harboring luciferase reporter gene infected in human Huh-7 cells assessed as reduction in viral replication upto 50 uM pre-incubated for 1 hrs followed by replacement with fresh media for 6 hrs by renilla luciferase based luminometer analysis; format: functional, organism-based; settings: time 7.0 hrs; outline: as §1

| Structure (SMILES) | Activity [1] | IC50 [2] | Activity ([2]; time 7.0 hrs) | selectivity ratio [3] | Activity [4] | Activity [5] |
| --- | --- | --- | --- | --- | --- | --- |
| C=C(C=O)[C@H]1CC=C2[C@H](OC(=O)/C(C)=C/CCCCCCC)CC[C@H](C(=O)O)[C@@]2(C)C1 | Active | 18.1 µM | Active | 2.57 |  |  |
| C=C(C=O)[C@H]1CC=C2[C@H](OC(=O)/C(C)=C/C=C/CCCCC)CC[C@H](C(=O)O)[C@@]2(C)C1 |  |  |  |  | inactive | inactive |
